In ChEMBL document CHEMBL1687801, “Pharmacokinetics-pharmacodynamics of a respiratory syncytial virus fusion inhibitor in the cotton rat model” (Antimicrob Agents Chemother, 2010):
In brackets after ≈: the same amount, converted by molar mass.

Legend:
[1] = Drug level in Sprague-Dawley rat lung tissue at 10 mg/kg, iv administered as single bolus dose measured after 3 hrs; format: ADME, organism-based; parameters: dose 10 mg/kg, route intravenous; conditions: read-out: Drug uptake
[2] = Volume of distribution at steady state in Sprague-Dawley rat plasma at 10 mg/kg, iv administered as single bolus dose; format: ADME, organism-based; parameters: dose 10 mg/kg, route intravenous; conditions: read-out: Vdss
[3] = test system: Respiratory syncytial virus; assay: Antiviral activity against respiratory syncytial virus long strain infected in cotton rat assessed as log reduction in epithelial lining fluid viral load at 25 mg/kg, sc single dose administered 24 hrs before viral infection by plaque assay; format: functional; conditions: route subcutaneous
Outline: (§1)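 Cotton rats (60–100 g, six per dose cohort) received one s.c. dose of an aqueous slow-release nanocrystal suspension. At 24 h they were anesthetized with isoflurane and given 10⁶ PFU RSV Long intranasally in 0.1 ml. On day 4 lungs were lavaged once with 2.5 ml PBS. BALF supernatant was plaque-titrated on Vero cells (7 days, 37°C, methylene blue). Titers were urea-corrected to ELF; log reduction was taken versus untreated infected controls.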

[4] = Drug level in cotton rat epithelial lining fluid at 10 mg/kg, iv administered as single bolus dose measured after 3 hrs; format: ADME, organism-based; parameters: dose 10 mg/kg, route intravenous; conditions: read-out: Drug uptake
[5] = Drug level in cotton rat bronchoalveolar lavage fluid at 10 mg/kg, iv administered as single bolus dose measured after 3 hrs; format: ADME, organism-based, Lung; parameters: dose 10 mg/kg, route intravenous; conditions: read-out: Drug uptake
[6] = test system: Respiratory syncytial virus; assay: Antiviral activity against respiratory syncytial virus long strain infected in cotton rat assessed as log reduction in epithelial lining fluid viral load at 25 mg/kg, sc single dose administered 24 hrs before viral infection by qRT-PCR assay; format: functional; conditions: route subcutaneous
Outline: (§2)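 Nanocrystal suspension was given as a single s.c. dose to cotton rats (six per cohort). RSV Long (10⁶ PFU) was inoculated intranasally 24 h later. On day 4, BALF from a single 2.5 ml PBS lavage was lysed with DTT and lysis buffer, and RNA was extracted with an internal control. Monoplex real-time RT-PCR was run in duplicate against an eight-point 10-fold RSV RNA standard. Titers were urea-corrected to ELF; reduction was taken versus untreated controls.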

[7] = test system: Respiratory syncytial virus; assay: Antiviral activity against respiratory syncytial virus long strain infected in cotton rat assessed as log reduction in epithelial lining fluid viral load at 200 mg/kg, sc single dose administered 24 hrs before viral infection by plaque assay; format: functional; conditions: route subcutaneous; outline: as §1
[8] = Drug level in Sprague-Dawley rat bronchoalveolar lavage fluid at 10 mg/kg, iv administered as single bolus dose measured after 3 hrs; format: ADME, organism-based, Lung; parameters: dose 10 mg/kg, route intravenous; conditions: read-out: Drug uptake
[9] = test system: Respiratory syncytial virus; assay: Antiviral activity against respiratory syncytial virus long strain infected in cotton rat assessed as log reduction in epithelial lining fluid viral load at 100 mg/kg, sc single dose administered 24 hrs before viral infection by qRT-PCR assay; format: functional; conditions: route subcutaneous; outline: as §2
[10] = test system: Respiratory syncytial virus; assay: Antiviral activity against respiratory syncytial virus long strain infected in cotton rat assessed as log reduction in epithelial lining fluid viral load at 12.5 mg/kg, sc single dose administered 24 hrs before viral infection by plaque assay; format: functional; conditions: route subcutaneous; outline: as §1
[11] = test system: Respiratory syncytial virus; assay: Antiviral activity against respiratory syncytial virus long strain infected in cotton rat assessed as log reduction in epithelial lining fluid viral load at 50 mg/kg, sc single dose administered 24 hrs before viral infection by qRT-PCR assay; format: functional; conditions: route subcutaneous; outline: as §2
[12] = test system: Respiratory syncytial virus; assay: Antiviral activity against respiratory syncytial virus long strain infected in cotton rat assessed as log reduction in epithelial lining fluid viral load at 12.5 mg/kg, sc single dose administered 24 hrs before viral infection by qRT-PCR assay; format: functional; conditions: route subcutaneous; outline: as §2
[13] = test system: Respiratory syncytial virus; assay: Antiviral activity against respiratory syncytial virus long strain infected in cotton rat assessed as maximum reduction in epithelial lining fluid viral load at 200 ng/ml plasma concentration; format: functional; parameters: scale not given: the % may be the effect or the level left
Outline: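 Plasma was drawn at 24 h after single s.c. nanocrystal doses (12.5–200 mg/kg) to cotton rats, just before intranasal RSV inoculation, and assayed by LC-MS/MS. Individual day-4 plaque-assay ELF titer reductions were plotted against this plasma concentration and fitted to a simple E_max model, E = (E_max × C24h)/(C24h + EC50).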

Lung = assay: AUC (0 to 24 hrs) in Sprague-Dawley rat lung tissue at 10 mg/kg, iv administered as single bolus dose; format: ADME, organism-based; parameters: time < 24 hr, dose 10 mg/kg, route intravenous; conditions: in vivo
Plasma = assay: Drug level in cotton rat plasma at 12.5 - 200 mg/kg, sc administered as single dose measured after 24 hrs; format: ADME, organism-based; parameters: dose 200 mg/kg, route subcutaneous; conditions: in vivo
[14] = test system: Respiratory syncytial virus; assay: microbe, parasite or virus in culture; conditions: human respiratory syncytial virus, long, HeLaM
[15] = AUC (0 to 24 hrs) in Sprague-Dawley rat bronchoalveolar lavage fluid at 10 mg/kg, iv administered as single bolus dose; format: ADME, organism-based, Lung; parameters: time < 24 hr, dose 10 mg/kg, route intravenous; conditions: in vivo
[16] = test system: Respiratory syncytial virus; assay: Antiviral activity against respiratory syncytial virus long strain infected in cotton rat assessed as log reduction in epithelial lining fluid viral load at 100 mg/kg, sc single dose administered 24 hrs before viral infection by plaque assay; format: functional; conditions: route subcutaneous; outline: as §1
[17] = Clearance in Sprague-Dawley rat plasma at 10 mg/kg, iv administered as single bolus dose; format: ADME, organism-based; parameters: dose 10 mg/kg, route intravenous
[18] = AUC (0 to 24 hrs) in Sprague-Dawley rat plasma at 10 mg/kg, iv administered as single bolus dose; format: ADME, organism-based; parameters: time < 24 hr, dose 10 mg/kg, route intravenous
[19] = test system: Respiratory syncytial virus; assay: Antiviral activity against respiratory syncytial virus long strain infected in cotton rat assessed as log reduction in epithelial lining fluid viral load at 200 mg/kg, sc single dose administered 24 hrs before viral infection by qRT-PCR assay; format: functional; conditions: route subcutaneous; outline: as §2
[20] = Drug level in Sprague-Dawley rat plasma at 10 mg/kg, iv administered as single bolus dose measured after 3 hrs; format: ADME, organism-based; parameters: dose 10 mg/kg, route intravenous; conditions: read-out: Drug uptake
[21] = Ratio of AUC (0 to 24 hrs) in Sprague-Dawley rat lung tissue to plasma; format: ADME
[22] = test system: Respiratory syncytial virus; assay: Antiviral activity against respiratory syncytial virus long strain infected in cotton rat assessed as log reduction in epithelial lining fluid viral load at 50 mg/kg, sc single dose administered 24 hrs before viral infection by plaque assay; format: functional; conditions: route subcutaneous; outline: as §1

concentration at 3 h [1]: 9400 ng/mL
Vd [2]: 55 L/kg
concentration at 3 h [4]: 392 ng/mL
concentration at 3 h [5]: 23 ng/mL
concentration at 3 h [8]: 11 ng/mL
AUC (Lung): 131000 ng·h/mL
Drug uptake (Plasma): Active
EC50 [14]: 0.07 ng/mL (≈ 0.125 nM)
AUC [15]: 170 ng·h/mL
clearance [17]: 143 mL/min/kg
AUC(0-t) at 24 h [18]: 1100 ng·h/mL
concentration at 3 h [20]: 63 ng/mL
Kp [21]: 122
SMILES: Cc1ccc(CCCO)c(NCc2ccc3nc(NCCCN4CCOCC4)n(Cc4nc(C)ccc4O)c3c2)c1
log10PFU/ml [3]: 0.3
log10PFU/ml [6]: 0.6
log10PFU/ml [7]: 1.2
log10PFU/ml [9]: 1.7
log10PFU/ml [10]: 0.2
log10PFU/ml [11]: 1.1
log10PFU/ml [12]: 0.5
Activity [13]: 50%
log10PFU/ml [16]: 0.8
log10PFU/ml [19]: 2.2
log10PFU/ml [22]: 0.4
